{"source": "ChEMBL document CHEMBL1149903", "about": "“Synthesis and biological evaluation of thiobenzanilides as anticancer agents” (Bioorg Med Chem, 2008)", "key": {"A-375 [1]": {"tested_on": "A-375", "experiment": "Cytotoxicity against human A375 cells at 10 uM by MTS assay", "format": "functional", "conditions": "read-out: Survival", "outline": "(§1)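 MTS proliferation assay. Cells were seeded at 2500 cells/well and incubated overnight, then exposed to compound at 10 µM for 24 h. MTS tetrazolium premixed with phenazine ethosulfate was then added and incubated 1–2 h at 37 °C. Absorbance was read at 490 nm against a 690 nm reference. Value reported is survival as % of control.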"}, "K562": {"tested_on": "K562", "experiment": "Cytotoxicity against human K562 cells at 10 uM by MTS assay", "format": "functional", "conditions": "read-out: Survival", "outline": "as §1"}, "[2]": {"experiment": "Cytotoxicity against human 293T cells at 10 uM by MTS assay", "format": "cell-based, HEK-293T", "conditions": "read-out: Survival", "outline": "as §1"}, "A-375 [3]": {"tested_on": "A-375", "experiment": "Cell cycle arrest in human A375 cells assessed as accumulation at G1 phase at 10 uM after 24 hrs by flow cytometry", "format": "functional", "outline": "(§2)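 A375 cells exposed 24 h to 10 µM agent, DMSO control. Harvested by trypsinization, washed in PBS, fixed in ice-cold 70% ethanol 30 min. RNase A 1 mg/mL (with trisodium citrate) at 37 °C 30 min. Stained with PI/citrate/Triton X-100 DNA solution 30 min at room temperature in the dark. DNA content of 10,000 events read by flow cytometry; phase percentages calculated.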"}, "A-375 [4]": {"tested_on": "A-375", "experiment": "Cell cycle arrest in human A375 cells assessed as accumulation at S phase at 10 uM after 24 hrs by flow cytometry", "format": "functional", "outline": "as §2"}, "A-375 [5]": {"tested_on": "A-375", "experiment": "Cell cycle arrest in human A375 cells assessed as accumulation at G2/M phase at 10 uM after 24 hrs by flow cytometry", "format": "functional", "outline": "as §2"}, "A-375 [6]": {"tested_on": "A-375", "experiment": "Induction of apoptosis in human A375 cells assessed as disruption of mitochondrial membrane potential at 10 uM after 24 hrs of labeling with rhodamine 123-dye by flow cytometry", "format": "functional, cell-based", "outline": "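Exponentially growing A375 cells treated 24 h at 10 µM, then trypsinized and pelleted. Resuspended in rhodamine 123 (10 µg/mL) for 30 min at room temperature, washed twice in PBS and read at once by flow cytometry (FL-1, 530/30 nm band pass).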"}, "A-375 [7]": {"tested_on": "A-375", "experiment": "Effect on intracellular ATP content in human A375 cells at 10 uM after 24 hrs by firefly luciferase luminescence relative to control", "format": "functional", "outline": "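Intracellular ATP measured by firefly luciferin–luciferase bioluminescence (ATPlite kit). A375 cells treated 24 h with 10 µM agent, then lysed; debris removed by centrifugation and supernatant assayed. Relative ATP expressed as percentage of the 0 µM level.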"}, "A-375 [8]": {"tested_on": "A-375", "experiment": "Induction of apoptosis in human A375 cells assessed as annexin V-FITC cells at 10 uM after 24 hrs by annexin V-FITC and PI staining", "format": "functional", "outline": "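After 24 h at 10 µM, 10⁶ A375 cells per sample were stained with annexin V-FITC and PI at the same time and analysed by flow cytometry. Annexin V⁺/PI⁻ cells were scored as early apoptotic and annexin V⁺/PI⁺ cells as necrotic.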"}, "A-375 [9]": {"tested_on": "A-375", "experiment": "Induction of apoptosis in human A375 cells assessed as caspase 3 activation at 10 uM after 24 hrs by Western blot analysis relative to control", "format": "functional, cell-based", "outline": "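Lysates of A375 cells exposed 24 h to 10 µM agent; 40 µg protein per lane run on 10% SDS-PAGE and transferred to PVDF. Blocked in 5% skim milk in PBS-T, then probed with rabbit polyclonal anti-caspase-3 (p20 active form), with actin as loading control. HRP secondary and chemiluminescence detection; band amounts quantified by densitometry.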"}, "A-375 [10]": {"tested_on": "A-375", "experiment": "Induction of apoptosis in human A375 cells assessed as increase in intracellular H2O2 release at 10 uM after 4 hrs"}, "A-375 [11]": {"tested_on": "A-375", "experiment": "Induction of apoptosis in human A375 cells assessed as increase in intracellular H2O2 release at 10 uM after 4 hrs in presence of catalase"}}, "note": "Active and inactive are the calls of the source. The rule behind the calls is not given here."}
{"smiles": "O=C(Nc1ccc(Br)cc1)c1ccc([N+](=O)[O-])cc1", "values": [{"measurement": "viability at 10 µM", "setting": "A-375 [1]", "result": 81.1, "unit": "%"}, {"measurement": "viability at 10 µM", "setting": "K562", "result": 89.1, "unit": "%"}, {"measurement": "viability at 10 µM", "setting": "[2]", "result": 86.9, "unit": "%"}]}
{"smiles": "O=C(Nc1ccc([N+](=O)[O-])cc1)c1ccc([N+](=O)[O-])cc1", "values": [{"measurement": "viability at 10 µM", "setting": "A-375 [1]", "result": 70.5, "unit": "%"}, {"measurement": "viability at 10 µM", "setting": "K562", "result": 71.3, "unit": "%"}, {"measurement": "viability at 10 µM", "setting": "[2]", "result": 85.2, "unit": "%"}]}
{"smiles": "O=[N+]([O-])c1ccc(NC(=S)c2ccc([N+](=O)[O-])cc2)cc1", "values": [{"measurement": "viability at 10 µM", "setting": "A-375 [1]", "result": 39.1, "unit": "%"}, {"measurement": "viability at 10 µM", "setting": "K562", "result": 47.9, "unit": "%"}, {"measurement": "viability at 10 µM", "setting": "[2]", "result": 44, "unit": "%"}, {"measurement": "Activity", "setting": "A-375 [3]", "result": 59.9, "unit": "%"}, {"measurement": "Activity", "setting": "A-375 [4]", "result": 11.3, "unit": "%"}, {"measurement": "Activity", "setting": "A-375 [5]", "result": 28.9, "unit": "%"}, {"measurement": "Activity", "setting": "A-375 [6]", "result": "Active"}, {"measurement": "Activity", "setting": "A-375 [7]", "result": 83.6, "unit": "%"}, {"measurement": "Activity", "setting": "A-375 [8]", "result": 16.3, "unit": "%"}, {"measurement": "Activity", "setting": "A-375 [9]", "result": "Active"}, {"measurement": "Activity", "setting": "A-375 [10]", "result": "Active"}, {"measurement": "Activity", "setting": "A-375 [11]", "result": "inactive"}]}
{"smiles": "O=[N+]([O-])c1ccc(C(=S)Nc2ccc(C(F)(F)F)cc2)cc1", "values": [{"measurement": "viability at 10 µM", "setting": "A-375 [1]", "result": 36.2, "unit": "%"}, {"measurement": "viability at 10 µM", "setting": "K562", "result": 41.4, "unit": "%"}, {"measurement": "viability at 10 µM", "setting": "[2]", "result": 41.2, "unit": "%"}, {"measurement": "Activity", "setting": "A-375 [3]", "result": 55.4, "unit": "%"}, {"measurement": "Activity", "setting": "A-375 [4]", "result": 17.1, "unit": "%"}, {"measurement": "Activity", "setting": "A-375 [5]", "result": 27.6, "unit": "%"}, {"measurement": "Activity", "setting": "A-375 [6]", "result": "Active"}, {"measurement": "Activity", "setting": "A-375 [7]", "result": 63.1, "unit": "%"}, {"measurement": "Activity", "setting": "A-375 [8]", "result": 33, "unit": "%"}, {"measurement": "Activity", "setting": "A-375 [9]", "result": "Active"}, {"measurement": "Activity", "setting": "A-375 [10]", "result": "Active"}, {"measurement": "Activity", "setting": "A-375 [11]", "result": "inactive"}]}
{"smiles": "O=[N+]([O-])c1ccc(C(=S)Nc2ccc(Br)cc2)cc1", "values": [{"measurement": "viability at 10 µM", "setting": "A-375 [1]", "result": 43, "unit": "%"}, {"measurement": "viability at 10 µM", "setting": "K562", "result": 42.9, "unit": "%"}, {"measurement": "viability at 10 µM", "setting": "[2]", "result": 48.4, "unit": "%"}, {"measurement": "Activity", "setting": "A-375 [3]", "result": 58.4, "unit": "%"}, {"measurement": "Activity", "setting": "A-375 [4]", "result": 12.7, "unit": "%"}, {"measurement": "Activity", "setting": "A-375 [5]", "result": 29, "unit": "%"}, {"measurement": "Activity", "setting": "A-375 [6]", "result": "Active"}, {"measurement": "Activity", "setting": "A-375 [7]", "result": 66.1, "unit": "%"}, {"measurement": "Activity", "setting": "A-375 [8]", "result": 7.5, "unit": "%"}, {"measurement": "Activity", "setting": "A-375 [9]", "result": "Active"}, {"measurement": "Activity", "setting": "A-375 [10]", "result": "Active"}, {"measurement": "Activity", "setting": "A-375 [11]", "result": "inactive"}]}
{"smiles": "O=C(Nc1ccc(C(F)(F)F)cc1)c1ccc([N+](=O)[O-])cc1", "values": [{"measurement": "viability at 10 µM", "setting": "A-375 [1]", "result": 87.2, "unit": "%"}, {"measurement": "viability at 10 µM", "setting": "K562", "result": 81.3, "unit": "%"}, {"measurement": "viability at 10 µM", "setting": "[2]", "result": 87.7, "unit": "%"}]}
